Here are results for 23 molecules from ChEMBL document CHEMBL1145575, “Design and synthesis of novel furoquinoline based inhibitors of multiple targets in the PI3K/Akt-mTOR pathway” (Bioorg Med Chem Lett, 2008).

Assay [1] deals with Serine/threonine-protein kinase mTOR (Homo sapiens) (UniProt P42345). In words: Inhibition of mTOR in human H460 cells assessed as p70S6 phosphorylation at Thr 389 upto 30 uM. Format: cell-based. The method, boiled down:
(§1)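 Human NSCLC H-460 cells; PI3K activity read as Akt phosphorylation at Ser 473 and mTOR activity as p70S6 kinase phosphorylation at Thr 389. Compounds were screened at 10 µM, and some up to 30 µM. Activity was reported as % inhibition. LY-294002 served as the reference inhibitor at 30 µM.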

Assay [2] addresses Phosphatidylinositol 4,5-bisphosphate 3-kinase catalytic subunit alpha isoform (Homo sapiens, UniProt P42336). In words: Inhibition of human recombinant PI3K-alpha assessed as formation of PI3P from PI by cell free kinase assay. The essentials: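 Cell-free kinase assay with recombinant PI3Kα (p110α). The read-out was PI3P formed from the substrate phosphatidylinositol. An IC50 was derived.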

Assay [3] relates to H460. In words: Inhibition of PI3K in human H460 cells assessed as Akt phosphorylation at Ser 473 at 10 uM. Format: cell-based. The method, boiled down: as §1
The target of assay [4] is T1, Hypoxia inducible factors; HIF-1-alpha, HIF-2-alpha (Homo sapiens, UniProt Q16665+Q99814). In words: Inhibition of hypoxia-induced HIF1 activation in human U251HRE cells by cell based reporter gene assay. (In a reporter assay the amount or activity of a reporter protein is the signal.)
In assay [5] the target is Serine/threonine-protein kinase mTOR (Homo sapiens) (UniProt P42345). In words: Inhibition of mTOR in human H460 cells assessed as p70S6 phosphorylation at Thr 389 at 10 uM. Format: cell-based. The method, boiled down:
as §1

Assay [6] has as its system H460. In words: Inhibition of PI3K in human H460 cells assessed as Akt phosphorylation at Ser 473 upto 30 uM. Format: cell-based. The essentials: as §1
For assay [7], the target named is Hypoxia-inducible factor 1-alpha (Homo sapiens) (UniProt Q16665). In words: Inhibition of HIF1alpha. The essentials: (§2)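 HRE-driven cell-based reporter gene assay of HIF-1 activation. Activation was induced by hypoxia (1% O2, 94% N2, 5% CO2) or by DFX. Compounds were tested up to 30 µM and an IC50 was derived. YC-1 served as the reference inhibitor.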
Assay [8] addresses T1, Hypoxia inducible factors; HIF-1-alpha, HIF-2-alpha. In words: Inhibition of HIF1 in human U251HRE cells at 10 uM by Western blot. Format: cell-based. The essentials:
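U251-HRE-Luc cells were induced with DFX for 6 h in the presence of test compound at 10 µM, alongside untreated and DFX-only controls. HIF-1 was assessed by Western blot.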

Assay [9] has as its system H460. In words: Inhibition of PI3K in human H460 cells assessed as Akt phosphorylation at 3 uM by Western blot. A general note: A western blot detects proteins with antibodies after separation by electrophoresis.
Assay [10] deals with H460. In words: Inhibition of PI3K in human H460 cells assessed as Akt phosphorylation at 10 uM by Western blot.
Assay [11] deals with Serine/threonine-protein kinase mTOR (Homo sapiens) (UniProt P42345). In words: Inhibition of mTOR in human H460 cells assessed as 4E-BP1 phosphorylation at 10 uM by Western blot. Format: cell-based. The essentials:
(§3)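 H460 cells were stimulated with 20% FCS in the presence of test compound at 3 or 10 µM, alongside untreated and FCS-only controls. Phosphorylation was assessed by Western blot.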

The target is the same in assay [12]. In words: Inhibition of mTOR in human H460 cells assessed as 4E-BP1 phosphorylation at 3 uM by Western blot. Format: cell-based. The method, boiled down: as §3
Assay [13] deals with Hypoxia-inducible factor 1-alpha (Homo sapiens) (UniProt Q16665). In words: Inhibition of HIF1-alpha at 30 uM. The method, boiled down:
as §2

The source made the active and inactive calls. The rule behind the calls is not given here.

The inhibition is the share of the control response that was lost under treatment. As a reminder, the IC50 is the concentration that inhibits the measured activity by half.

Phosphatidylinositol 4,5-bisphosphate 3-kinase catalytic subunit alpha isoform, sequence (P42336 whole entry, canonical isoform): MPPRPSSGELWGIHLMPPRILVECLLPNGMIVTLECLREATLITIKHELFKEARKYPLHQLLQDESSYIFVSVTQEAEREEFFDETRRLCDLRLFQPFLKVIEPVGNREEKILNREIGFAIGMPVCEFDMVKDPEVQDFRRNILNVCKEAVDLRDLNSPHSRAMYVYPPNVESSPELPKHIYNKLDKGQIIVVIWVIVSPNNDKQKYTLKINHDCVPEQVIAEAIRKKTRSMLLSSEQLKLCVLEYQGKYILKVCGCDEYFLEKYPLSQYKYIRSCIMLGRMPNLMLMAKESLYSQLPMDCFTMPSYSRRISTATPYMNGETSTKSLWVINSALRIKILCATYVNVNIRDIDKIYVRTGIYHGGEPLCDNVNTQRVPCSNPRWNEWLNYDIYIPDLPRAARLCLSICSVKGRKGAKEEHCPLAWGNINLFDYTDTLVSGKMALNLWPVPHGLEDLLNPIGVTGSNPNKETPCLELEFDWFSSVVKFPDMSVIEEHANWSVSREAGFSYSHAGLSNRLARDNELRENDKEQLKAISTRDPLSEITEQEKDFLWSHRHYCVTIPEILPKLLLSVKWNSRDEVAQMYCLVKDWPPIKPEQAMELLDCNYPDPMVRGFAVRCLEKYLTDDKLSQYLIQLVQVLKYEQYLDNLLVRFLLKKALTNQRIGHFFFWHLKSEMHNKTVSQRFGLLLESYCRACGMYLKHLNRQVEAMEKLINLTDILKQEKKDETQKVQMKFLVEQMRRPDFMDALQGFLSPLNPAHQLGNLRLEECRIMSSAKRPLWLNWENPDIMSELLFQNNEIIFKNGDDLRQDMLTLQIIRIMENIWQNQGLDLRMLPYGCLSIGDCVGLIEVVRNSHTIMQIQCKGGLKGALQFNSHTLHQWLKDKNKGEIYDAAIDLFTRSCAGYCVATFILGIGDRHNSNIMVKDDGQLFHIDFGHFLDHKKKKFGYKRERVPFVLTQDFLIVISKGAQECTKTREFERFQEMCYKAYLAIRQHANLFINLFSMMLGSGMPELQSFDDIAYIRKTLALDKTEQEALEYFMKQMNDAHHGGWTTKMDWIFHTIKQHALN
Hypoxia-inducible factor 1-alpha (Homo sapiens), sequence (Q16665 whole entry, looked up): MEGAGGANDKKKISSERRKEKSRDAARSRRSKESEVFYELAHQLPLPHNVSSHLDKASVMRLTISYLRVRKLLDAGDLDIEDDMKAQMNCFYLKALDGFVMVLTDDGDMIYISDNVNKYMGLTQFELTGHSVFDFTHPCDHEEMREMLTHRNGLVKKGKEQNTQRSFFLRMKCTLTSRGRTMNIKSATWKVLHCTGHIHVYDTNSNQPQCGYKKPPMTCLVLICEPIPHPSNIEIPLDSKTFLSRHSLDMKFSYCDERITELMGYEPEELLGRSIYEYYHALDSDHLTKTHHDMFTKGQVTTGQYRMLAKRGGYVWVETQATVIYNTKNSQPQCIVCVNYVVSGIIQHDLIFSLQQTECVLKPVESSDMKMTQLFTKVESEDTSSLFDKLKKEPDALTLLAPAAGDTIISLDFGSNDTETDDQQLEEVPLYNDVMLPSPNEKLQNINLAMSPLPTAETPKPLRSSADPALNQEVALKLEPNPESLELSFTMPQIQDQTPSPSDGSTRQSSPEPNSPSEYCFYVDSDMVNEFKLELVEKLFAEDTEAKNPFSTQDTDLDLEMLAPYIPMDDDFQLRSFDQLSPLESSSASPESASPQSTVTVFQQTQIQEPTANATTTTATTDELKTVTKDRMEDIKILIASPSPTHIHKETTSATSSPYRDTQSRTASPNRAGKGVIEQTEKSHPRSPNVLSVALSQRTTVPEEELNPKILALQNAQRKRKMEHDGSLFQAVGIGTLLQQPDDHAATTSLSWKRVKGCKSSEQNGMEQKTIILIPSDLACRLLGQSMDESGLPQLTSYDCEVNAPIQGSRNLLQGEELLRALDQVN

On to `COc1ccc2c(Oc3cccc([N+](=O)[O-])c3)c3ccoc3nc2c1`, for which the outcome in [1], in assay [2] and in [4] was inactive. The inhibition with H460 [3] is 43%.

Consider `COc1ccc2c(Nc3ccc(C(C)=O)cc3)c3ccoc3nc2c1`, for which, in assay [5], the inhibition was 53%. Moreover, the outcome (in assay [2]; in [4]; in the assay with H460 [6]) was inactive.

As for `COc1ccc2c(Sc3ccc([N+](=O)[O-])cc3)c3ccoc3nc2c1`, the outcome (in assay [7]; in assay [8]; with H460 [9]; with H460 [10]; in assay [11]; in [12]) was Active. In addition, the inhibition came to 49% in assay [5] and 48% in the assay with H460 [3]. Also, the values for the IC50 in assay [2] and in assay [4] were 4 µM and 3 µM, respectively.

As to `COc1ccc2c(Oc3cccnc3)c3ccoc3nc2c1`, the result in [1], in assay [2] and in assay [4] was inactive. The inhibition in the assay with H460 [3] stood at 67%.

On to `COc1ccc2c(Sc3ccc(C(=O)O)cc3)c3ccoc3nc2c1`, for which the result (in assay [7]; in [1]; in assay [2]; in assay [4]; in the assay on H460 [6]) was inactive.

With `COc1ccc2c(Sc3ccc(Br)cc3)c3ccoc3nc2c1`, the outcome (in assay [7]; in assay [1]; in assay [2]; in [4]; in the assay on H460 [6]) was inactive.

As to `O=[N+]([O-])c1cn(-c2c3cc4c(cc3nc3occc23)OCO4)cn1`, the result in [1], in [2] and in [4] was inactive. For the same molecule, the inhibition in the assay with H460 [3] was found to be 57%.

On to `O=c1cc(N2CCOCC2)oc2c(-c3ccccc3)cccc12`, for which the inhibition was 45% in assay [1] and 40% with H460 [6].

For `N#Cc1ccc(Oc2c3cc4c(cc3nc3occc23)OCO4)cc1`, the result in [1], in assay [2] and in assay [4] was inactive. Further, in the assay with H460 [3], the inhibition is 58%.

With `COc1cc2nc3occc3c(-n3ccnc3)c2cc1OC`, the outcome in [1], in assay [2] and in assay [4] was inactive. Moreover, the inhibition in the assay on H460 [3] is 64%.

Turning to `COc1ccc2c(Sc3ccc(C#N)cc3)c3ccoc3nc2c1`, the outcome (in [7]; in assay [1]; in [2]; in assay [4]; in the assay with H460 [6]) was inactive.

For `COc1cc2nc3occc3c(-n3cnc([N+](=O)[O-])c3)c2cc1OC`, the outcome in [1], in [2] and in assay [4] was inactive. Moreover, the inhibition in the assay with H460 [3] stood at 58%.

Regarding `Fc1ccc(Oc2c3cc4c(cc3nc3occc23)OCO4)cc1`, the outcome in [1], in assay [2] and in assay [4] was inactive. Also, in the assay on H460 [3], the inhibition came out at 45%.

Consider `O=[N+]([O-])c1ccc(Sc2c3cc4c(cc3nc3occc23)OCO4)cc1`, for which, in [5], the inhibition is 44%. Also, the result (in [2]; in assay [4]; in the assay with H460 [6]) was inactive.

Take `COc1ccc2c([S+]([O-])c3ccc([N+](=O)[O-])cc3)c3ccoc3nc2c1` (centres undefined): the result (in assay [7]; in [1]; in assay [2]; in assay [4]; in the assay with H460 [6]) was inactive.

Turning to `COc1cc2nc3occc3c(Sc3ccc([N+](=O)[O-])cc3)c2cc1OC`, the outcome (in assay [1]; in assay [2]; in [4]; in the assay on H460 [6]) was inactive.

Consider `O=[N+]([O-])c1ccc(Oc2c3cc4c(cc3nc3occc23)OCO4)cc1`, for which the inhibition in assay [5] stood at 47%. Further, the result (in assay [2]; in assay [4]; in the assay with H460 [6]) was inactive.

As for `COc1ccc2c(N3CCN(C(C)=O)CC3)c3ccoc3nc2c1`, the outcome in assay [1], in assay [2] and in assay [4] was inactive. Moreover, the inhibition with H460 [3] stood at 58%.

For the molecule `c1cn(-c2c3cc4c(cc3nc3occc23)OCO4)cn1`, the figures for the inhibition (in assay [5]; in the assay with H460 [3]) were 45% and 40%, respectively. Moreover, the result in [2] and in [4] was inactive.

For the molecule `COc1cc2nc3occc3c(Oc3cccnc3)c2cc1OC`, the result in assay [1], in assay [2] and in assay [4] was inactive. The inhibition in the assay on H460 [3] came to 43%.

Take `COc1ccc2c(OC)c3ccoc3nc2c1`: the result (in assay [1]; in assay [13]; with H460 [6]) was inactive.

Regarding `COc1ccc2c(-n3ccnc3)c3ccoc3nc2c1`, the outcome in [1], in assay [2] and in assay [4] was inactive. In addition, the inhibition in the assay with H460 [3] was 64%.

As to `c1cncc(Oc2c3cc4c(cc3nc3occc23)OCO4)c1`, the inhibition in [5] was 51%. For the same molecule, the outcome (in [2]; in assay [4]; with H460 [6]) was inactive.
